Measurements pooled from the literature.
Compare with care: the assays were run in different laboratories.
RPS6KA6: Ribosomal protein S6 kinase alpha-6 (RPS6KA6, Homo sapiens, UniProt Q9UK32)
RPS6KA6 N-terminal kinase domain: Ribosomal protein S6 kinase alpha-6, N-terminal kinase domain (RPS6KA6, Homo sapiens, UniProt Q9UK32)
RPS6KA6 C-terminal kinase domain: Ribosomal protein S6 kinase alpha-6, C-terminal kinase domain (RPS6KA6, Homo sapiens, UniProt Q9UK32)

`CC/C(=N\NC(=O)C(C)Nc1ccccc1)c1ccc(O)c(C)c1O` (centres unmarked) has an inhibition of 28.6% (RPS6KA6; enzyme activity; inhibitor; 0.1 µM).
`O=C(O)[C@H]1[C@H](Cn2nnc3ccccc3c2=O)CC[C@@H]1C(=O)c1ccc(OCCC2CCOCC2)cc1` gave a remaining binding of 86% (RPS6KA6 N-terminal kinase domain; cell-free assay; competition with immobilised ligand; 1 µM).
`Nc1ncnc2occ(-c3ccc(NC(=O)Nc4cc(C(F)(F)F)ccc4F)cc3)c12` has a remaining signal of 18% (RPS6KA6 C-terminal kinase domain; cell-free assay; inhibitor; 20 µM).
With `CNC(=O)c1cc(Oc2ccc(NC(=O)Nc3ccc(Cl)c(C(F)(F)F)c3)cc2)ccn1` the inhibition was -29% (RPS6KA6; enzyme activity; inhibitor; 0.3 µM).
For `Cc1nccc(COC(=O)N2C[C@@H]3[C@@H](CNC(=O)c4ccc5[nH]nnc5c4)[C@@H]3C2)n1`, the remaining binding was 100% (RPS6KA6 N-terminal kinase domain; cell-free assay; competition with immobilised ligand; 1 µM).
For `CC(C)(C)c1nc(-c2cccc(NS(=O)(=O)c3c(F)cccc3F)c2F)c(-c2ccnc(N)n2)s1`, the remaining activity was 98% (RPS6KA6; enzyme activity; inhibitor; radiometric; 1 µM).
`CC1(C)NC(=O)c2[nH]c3c(Cl)c(Cl)ccc3c2C1C#N` (centres unmarked) has a ΔTm of 2.2 °C (RPS6KA6; thermal stability; DSF; 10 µM).
For `Cc1ccc(C(=O)NCc2ccsc2)cc1C#Cc1cn(C(C)C)c2ncnc(N)c12`, the activity vs control was 71% (RPS6KA6; enzyme activity; inhibitor; 1 µM).
For `Cn1c2c(c3ccc(Cl)c(Cl)c31)C(C#N)C(C)(C)NC2=O` (centres unmarked), the ΔTm was 2.6 °C (RPS6KA6; thermal stability; DSF; 10 µM).
With `F[C@@H]1CCN(c2nccc(-c3cnn4ncccc34)n2)C1` the remaining binding was 82% (RPS6KA6 N-terminal kinase domain; binding; competition with immobilised ligand; 1 µM).
`Cc1cnc(NC2CCOCC2)nc1-n1cnc(C(=O)NC(CN)c2cc(F)cc(Cl)c2)c1` (centres unmarked) has a remaining activity of 17% (RPS6KA6; enzyme activity; inhibitor; radiometric; 1 µM).
`Cc1ccc(C(=O)Nc2ccc(CN3CCN(C)CC3)c(C(F)(F)F)c2)cc1C#Cc1cnc2cccnn12` gave a remaining activity of 93% (RPS6KA6; enzyme activity; inhibitor; 23.5 nM).
The ΔTm of `Cn1c2c(c3ccc(Cl)c(Cl)c31)C(C#N)C1(CCOCC1)NC2=O` (centres unmarked) is reported as 0.1 °C (RPS6KA6; thermal stability; DSF; 10 µM).
The remaining binding of `C[C@@H]1CCN(c2nccc(-c3cnn4ncccc34)n2)C1` is reported as 66% (RPS6KA6 C-terminal kinase domain; binding; competition with immobilised ligand; 1 µM).
`CCN1CCC2(CC1)NC(=O)c1c(c3ccc(Cl)c(Cl)c3n1C)C2C#N` (racemic) has a ΔTm of 0 °C (RPS6KA6; thermal stability; DSF; 10 µM).
With `O=C(N1CCS(=O)(=O)CC1)N1C[C@H](c2ccc(OC(F)(F)F)cc2)C[C@H](c2nc(C3CC3)no2)C1` the remaining binding was 100% (RPS6KA6 C-terminal kinase domain; cell-free assay; competition with immobilised ligand; 1 µM).
For `CN1CC(Oc2cnc(C#N)cc2-c2ccn3nc(NC(=O)C4CC4)cc3c2)C1`, the inhibition was -4% (RPS6KA6; enzyme activity; inhibitor; 1 µM).
`CCC(=N\O)/C(C)=C/c1ccc(F)cc1` gave a remaining binding of 94% (RPS6KA6 C-terminal kinase domain; cell-free assay; competition with immobilised ligand; 1 µM).
With `c1cnn2ncc(-c3ccnc(N4CCC45COC5)n3)c2c1` the remaining binding was 66% (RPS6KA6 C-terminal kinase domain; binding; competition with immobilised ligand; 1 µM).
The remaining signal of `Cc1ccc(NC(=O)c2ccc(C)c(C(F)(F)F)c2)cc1C#Cc1nn(C2CCC(O)CC2)c2ncnc(N)c12` (centres unmarked) is reported as 44% (RPS6KA6; cell-free assay; 10 µM).
`N[C@H]1CCN(c2nccc(-c3cnn4ncccc34)n2)C1` has a remaining binding of 100% (RPS6KA6 N-terminal kinase domain; binding; competition with immobilised ligand; 1 µM).
`Nc1nc(Nc2ccc(S(N)(=O)=O)cc2)nn1C(=O)c1c(F)cccc1F` gave a remaining signal of 24.7% (RPS6KA6; cell-free assay; 0.5 µM).
For `O=C(Nc1cnn(-c2csc(C(=O)NC3COC3)c2)c1)Nc1ccccc1Cl`, the remaining activity was 107% (RPS6KA6; enzyme activity; inhibitor; 5 µM).
`CCN(CC)CCNC(=O)c1c(C)[nH]c(/C=C2\C(=O)Nc3ccc(F)cc32)c1C` gave a remaining signal of 17.5% (RPS6KA6; cell-free assay; 0.5 µM).
`N#CC1c2c([nH]c3c(Cl)c(Cl)ccc23)C(=O)NC12CCCCC2` (racemic) gave a ΔTm of 1.6 °C (RPS6KA6; thermal stability; DSF; 10 µM).
`C[C@H](NC(=O)c1cnc2n1[C@](C)(Cc1ccc(C#N)cc1)C(=O)N2c1cc(Cl)c(F)c(Cl)c1)C(=O)NC1(c2ccccn2)CC1` has a remaining binding of 91% (RPS6KA6 N-terminal kinase domain; cell-free assay; competition with immobilised ligand; 1 µM).
`CN(CCCC(F)(F)F)c1nccc(-c2cnn3ncccc23)n1` has a remaining binding of 100% (RPS6KA6 N-terminal kinase domain; binding; competition with immobilised ligand; 1 µM).
`O=C1NC(=O)c2cc(Nc3ccc(F)cc3)c(Nc3ccc(F)cc3)cc21` gave a remaining signal of 97.4% (RPS6KA6; cell-free assay; 0.5 µM).
The remaining binding of `CO[C@H]1CC[C@H](CNc2ccc(S(=O)(=O)NC(=O)c3ccc(N4CCN(CC5=C(c6ccc(Cl)cc6)CC(C)(C)CC5)CC4)cc3Oc3cnc4[nH]ccc4c3)cc2[N+](=O)[O-])CC1` is reported as 81% (RPS6KA6 C-terminal kinase domain; cell-free assay; competition with immobilised ligand; 1 µM).
The remaining signal of `O=C1Nc2ccc(Cl)cc2C1=Cc1cc(Cl)c(O)c(Cl)c1` is reported as 78.5% (RPS6KA6; cell-free assay; 0.5 µM).
The remaining binding of `Cc1nc(C2CCN(C(=O)c3ccc(OC(F)(F)F)cc3N)CC2)c2ncc(N3CCN(C)CC3)cc2n1` is reported as 100% (RPS6KA6 C-terminal kinase domain; cell-free assay; competition with immobilised ligand; 1 µM).
`Cc1ccc(Nc2nccc(N(C)c3ccc4c(C)n(C)nc4c3)n2)cc1S(N)(=O)=O` has a remaining activity of 96.8% (RPS6KA6; enzyme activity; inhibitor; 0.5 µM).
With `O=C(NS(=O)(=O)c1ccc(NCC2CCOCC2)c([N+](=O)[O-])c1)c1ccc(N2CCN(Cc3ccc(C(F)(F)F)cc3-c3ccc(Cl)cc3)CC2)cc1Oc1cnc2[nH]ccc2c1` the remaining binding was 100% (RPS6KA6 N-terminal kinase domain; cell-free assay; competition with immobilised ligand; 1 µM).
With `CS(=O)(=O)CCNCc1ccc(-c2ccc3ncnc(Nc4ccc(OCc5cccc(F)c5)c(Cl)c4)c3c2)o1` the remaining signal was 108% (RPS6KA6; cell-free assay; 0.5 µM).
`COc1cc2ncnc(Nc3ccc(Oc4ccccc4)cc3C)c2cc1OC` gave an inhibition of 7% (RPS6KA6; enzyme activity; inhibitor; 1 µM).
